Test results published in ChEMBL document CHEMBL1125714, “Novel class of amino acid antagonists at non-N-methyl-D-aspartic acid excitatory amino acid receptors. Synthesis, in vitro and in vivo pharmacology, and neuroprotection” (J Med Chem, 1991).
Several values for one entry are separate records, joined by “and”; a condition that tells them apart may be missing. Identical values can stand only once.

Experiments:
Rattus norvegicus [1] = organism: Rattus norvegicus; experiment: Neuroprotective effect evaluated for excitatory amino acid receptor antagonism with the concentration at 1 uL in the corpus striatum of 9 rats with choline acetyltransferase as the marker enzyme.; assay type: functional
How it was run: (§1)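 […]-anaesthetised rats (4 mL/kg ip), stereotaxic cannula into corpus striatum; 1 µL infused containing kainate (10 nmol), quinolinic acid (300 nmol) or AMPA (100 nmol), with or without co-infused antagonist. After 3-day recovery, striata were homogenised in 50 mM Tris-HCl pH 7.4 with 0.2% Triton X-100 and spun 10000g for 10 min. Choline acetyltransferase or glutamic acid decarboxylase activity was reported as % remaining versus non-lesioned striatum.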

Rattus norvegicus [2] = organism: Rattus norvegicus; experiment: Neuroprotective effect evaluated for excitatory amino acid receptor antagonism with the concentration at 1 uL in the corpus striatum of 9 rats with glutamic acid decarboxylase as the marker enzyme.; assay type: functional; how it was run: as §1
[3] = molecular target: Glutamate receptor ionotropic AMPA (Homo sapiens, UniProt P42261+P42262+P42263+P48058); experiment: Inhibition of the binding of radioligand [3H]AMPA in the presence at low-affinity AMPA receptor sites.; assay type: protein-complex assay
[4] = Inhibition of the binding of radioligand [3H]AMPA in the presence of the compound. at Non N-methyl-D-aspartate glutamate receptor
How it was run: (§2)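 Rat brain membrane [3H]AMPA binding run with 100 mM isothiocyanate present, so both high- and low-affinity AMPA sites are detected. Competitors were tested over concentration ranges of 1–1000 μM, and the IC50 was calculated from displacement data.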

Rattus norvegicus [5] = organism: Rattus norvegicus; experiment: Neuroprotective effect evaluated for excitatory amino acid receptor antagonism with the concentration at 1 uL in the corpus striatum of 3 rats with choline acetyltransferase as the marker enzyme.; assay type: functional
How it was run: (§3)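 Rat corpus striatum, stereotaxic infusion under […] anaesthesia (4 mL/kg ip). 1 μL solution held KAIN 10 nmol, quinolinic acid 300 nmol or AMPA 100 nmol, with or without antagonist 150 nmol. After 3 days recovery, striatum was homogenized in Tris-HCl/Triton X-100 and spun at 10000g. Choline acetyltransferase and glutamic acid decarboxylase activities were read as percent of non-lesioned tissue.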

Rattus norvegicus [6] = organism: Rattus norvegicus; experiment: Neuroprotective effect evaluated for excitatory amino acid receptor antagonism with the concentration at 1 uL in the corpus striatum of 3 rats with glutamic acid decarboxylase as the marker enzyme.; assay type: functional; how it was run: as §3
Rattus norvegicus [7] = organism: Rattus norvegicus; experiment: Neuroprotective effect evaluated for excitatory amino acid receptor antagonism with the concentration at 1 uL in the corpus striatum of 5 rats with choline acetyltransferase as the marker enzyme.; assay type: functional; how it was run: as §1
Rattus norvegicus [8] = organism: Rattus norvegicus; experiment: Neuroprotective effect evaluated for excitatory amino acid receptor antagonism with the concentration at 1 uL in the corpus striatum of 5 rats with glutamic acid decarboxylase as the marker enzyme.; assay type: functional; how it was run: as §1
Rattus norvegicus [9] = organism: Rattus norvegicus; experiment: Neuroprotective effect evaluated for excitatory amino acid receptor antagonism with the concentration at 1 uL in the corpus striatum of 7 rats with choline acetyltransferase as the marker enzyme.; assay type: functional; how it was run: as §1
Rattus norvegicus [10] = organism: Rattus norvegicus; experiment: Neuroprotective effect evaluated for excitatory amino acid receptor antagonism with the concentration at 1 uL in the corpus striatum of 7 rats with glutamic acid decarboxylase as the marker enzyme.; assay type: functional; how it was run: as §1
Rattus norvegicus [11] = organism: Rattus norvegicus; experiment: Neuroprotective effect evaluated for excitatory amino acid receptor antagonism with the concentration at 1 uL in the corpus striatum of 14 rats with choline acetyltransferase as the marker enzyme.; assay type: functional; design: concentration or dose not given beside the values; how it was run: as §1
Rattus norvegicus [12] = organism: Rattus norvegicus; experiment: Neuroprotective effect evaluated for excitatory amino acid receptor antagonism with the concentration at 1 uL in the corpus striatum of 14 rats with glutamic acid decarboxylase as the marker enzyme.; assay type: functional; how it was run: as §1
[13] = Inhibition of the binding of radioligand [3H]AMPA in the presence at Non N-methyl-D-aspartate glutamate receptor; how it was run: as §2

Cc1onc(O)c1CC(N)C(=O)O.Cc1onc(O)c1Cn1oc(C)c(CC(N)C(=O)O)c1=O (stereo unspecified)
Enzyme activity (Rattus norvegicus [1]): 53% | Enzyme activity (Rattus norvegicus [2]): 39%

Cc1onc(O)c1Cn1oc(C)c(CC(N)C(=O)O)c1=O (stereo unspecified)
IC50 [3]: 335 µM | IC50 [4]: 29 µM

Cc1onc(OCC(=O)O)c1CC(N)C(=O)O.O=C(O)c1cccnc1C(=O)O (stereo unspecified)
Enzyme activity (Rattus norvegicus [5]): 52% | Enzyme activity (Rattus norvegicus [6]): 64%

Cc1onc(O)c1Cn1oc(C)c(CC(N)C(=O)O)c1=O.O=C(O)c1cccnc1C(=O)O (stereo unspecified)
Enzyme activity (Rattus norvegicus [7]): 50% | Enzyme activity (Rattus norvegicus [8]): 49%

Cc1onc(O)c1CC(N)C(=O)O.O=C(O)C1CN(CCCP(=O)(O)O)CCN1 (stereo unspecified)
Enzyme activity (Rattus norvegicus [9]): 55% | Enzyme activity (Rattus norvegicus [10]): 50%

Cc1onc(O)c1CC(N)C(=O)O.Cc1onc(OCC(=O)O)c1CC(N)C(=O)O (stereo unspecified)
Enzyme activity (Rattus norvegicus [11]): 68% | Enzyme activity (Rattus norvegicus [12]): 62%

O=C(O)C1CN(CCCP(=O)(O)O)CCN1.O=C(O)c1cccnc1C(=O)O (stereo unspecified)
Enzyme activity (Rattus norvegicus [7]): 98% | Enzyme activity (Rattus norvegicus [8]): 99%

Cc1onc(OCC(=O)O)c1CC(N)C(=O)O (stereo unspecified)
IC50 [3]: 98 µM | IC50 [13]: 90 µM

Cc1onc(O)c1CC(N)C(=O)O [(R,S)-AMPA]
Enzyme activity (Rattus norvegicus [11]): 53% and 40%

C=C(C)[C@H]1CN[C@H](C(=O)O)[C@H]1CC(=O)O [KAINIC ACID]
Enzyme activity (Rattus norvegicus [9]): 34% | Enzyme activity (Rattus norvegicus [10]): 44%

O=C(O)c1cccnc1C(=O)O [QUINOLINIC ACID]
Enzyme activity (Rattus norvegicus [11]): 61% | Enzyme activity (Rattus norvegicus [12]): 53%
